{"source": "paper PMC3443740", "about": "(Journal of immunology (Baltimore, Md. : 1950), 2012)", "key": {"panel of 121 kinases": {"test_system": "panel of 121 kinases", "test": "kinase selectivity profiling", "assay_type": "biochemical", "conditions": "panel of 121 kinases in vitro; Ruxolitinib at 0.1 μM"}, "TrkA": {"target": "TrkA (Homo sapiens, UniProt P04629)", "sequence (P04629 33-796, species assumed)": "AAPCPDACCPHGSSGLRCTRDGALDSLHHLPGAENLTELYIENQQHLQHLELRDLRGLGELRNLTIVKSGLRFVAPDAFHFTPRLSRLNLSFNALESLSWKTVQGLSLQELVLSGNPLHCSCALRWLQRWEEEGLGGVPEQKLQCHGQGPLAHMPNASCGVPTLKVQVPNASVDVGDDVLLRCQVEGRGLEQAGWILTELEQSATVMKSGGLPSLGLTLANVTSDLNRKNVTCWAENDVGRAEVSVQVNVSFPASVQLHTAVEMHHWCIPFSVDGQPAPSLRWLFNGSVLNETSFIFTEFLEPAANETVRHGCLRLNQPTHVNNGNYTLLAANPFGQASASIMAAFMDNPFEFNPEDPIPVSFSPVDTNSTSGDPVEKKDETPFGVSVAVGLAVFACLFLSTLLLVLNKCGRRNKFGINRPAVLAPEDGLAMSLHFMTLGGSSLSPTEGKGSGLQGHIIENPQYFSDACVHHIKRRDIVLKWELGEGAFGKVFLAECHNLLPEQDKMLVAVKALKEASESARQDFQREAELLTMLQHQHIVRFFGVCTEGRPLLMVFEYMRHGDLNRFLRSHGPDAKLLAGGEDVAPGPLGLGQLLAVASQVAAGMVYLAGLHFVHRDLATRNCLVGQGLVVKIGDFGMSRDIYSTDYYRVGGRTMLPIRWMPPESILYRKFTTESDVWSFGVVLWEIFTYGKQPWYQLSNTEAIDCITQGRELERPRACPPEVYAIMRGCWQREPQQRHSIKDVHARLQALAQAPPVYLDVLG", "test": "in vitro protein kinase assay, TrkA", "assay_type": "biochemical", "conditions": "read-out: inhibition of TrkA"}, "IRAK1": {"target": "IRAK1 (Homo sapiens, UniProt P51617)", "sequence (P51617 whole entry, species assumed)": "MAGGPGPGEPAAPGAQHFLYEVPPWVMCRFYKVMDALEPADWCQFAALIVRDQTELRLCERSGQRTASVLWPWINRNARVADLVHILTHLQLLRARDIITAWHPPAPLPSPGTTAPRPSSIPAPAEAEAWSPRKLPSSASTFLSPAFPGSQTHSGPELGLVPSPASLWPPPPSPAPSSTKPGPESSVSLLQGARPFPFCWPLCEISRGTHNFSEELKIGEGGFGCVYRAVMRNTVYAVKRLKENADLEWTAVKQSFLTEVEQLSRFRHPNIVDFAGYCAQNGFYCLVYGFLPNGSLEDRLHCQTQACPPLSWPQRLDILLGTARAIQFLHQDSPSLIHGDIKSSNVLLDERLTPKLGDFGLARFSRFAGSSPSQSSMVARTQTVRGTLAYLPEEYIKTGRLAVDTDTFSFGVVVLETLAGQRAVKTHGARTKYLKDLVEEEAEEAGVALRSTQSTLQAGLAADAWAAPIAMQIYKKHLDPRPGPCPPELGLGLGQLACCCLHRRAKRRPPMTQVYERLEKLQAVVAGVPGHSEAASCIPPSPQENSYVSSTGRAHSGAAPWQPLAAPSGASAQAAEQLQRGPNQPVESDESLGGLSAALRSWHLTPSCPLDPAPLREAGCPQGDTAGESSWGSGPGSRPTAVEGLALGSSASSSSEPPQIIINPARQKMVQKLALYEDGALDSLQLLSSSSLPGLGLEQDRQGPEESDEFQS", "test": "in vitro protein kinase assay, IRAK1", "assay_type": "biochemical", "conditions": "1 μM Ruxolitinib"}, "MARK3": {"target": "MARK3 (Homo sapiens, UniProt P27448)", "sequence (P27448 whole entry, species assumed)": "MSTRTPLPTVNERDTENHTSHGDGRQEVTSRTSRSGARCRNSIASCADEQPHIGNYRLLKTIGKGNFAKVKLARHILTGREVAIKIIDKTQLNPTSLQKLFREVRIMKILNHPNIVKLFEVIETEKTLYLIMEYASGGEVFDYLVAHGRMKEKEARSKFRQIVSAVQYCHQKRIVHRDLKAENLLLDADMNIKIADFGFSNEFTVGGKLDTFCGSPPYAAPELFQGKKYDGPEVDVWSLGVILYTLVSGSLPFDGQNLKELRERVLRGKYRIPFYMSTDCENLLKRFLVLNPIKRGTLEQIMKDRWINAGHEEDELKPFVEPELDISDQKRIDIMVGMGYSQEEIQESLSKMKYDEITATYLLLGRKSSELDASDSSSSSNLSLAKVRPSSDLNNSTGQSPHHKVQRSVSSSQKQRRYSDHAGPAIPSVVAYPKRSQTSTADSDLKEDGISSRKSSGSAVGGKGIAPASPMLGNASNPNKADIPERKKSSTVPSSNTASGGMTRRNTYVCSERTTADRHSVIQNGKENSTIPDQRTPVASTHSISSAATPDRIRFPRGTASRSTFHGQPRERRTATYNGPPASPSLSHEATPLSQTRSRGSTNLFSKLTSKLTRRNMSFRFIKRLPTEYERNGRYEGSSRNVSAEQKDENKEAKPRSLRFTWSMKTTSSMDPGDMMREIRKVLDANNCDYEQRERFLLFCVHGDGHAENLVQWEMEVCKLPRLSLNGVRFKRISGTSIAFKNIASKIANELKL", "test": "in vitro protein kinase assay, MARK3", "assay_type": "biochemical", "conditions": "1 μM Ruxolitinib"}, "BMDMs [1]": {"test_system": "BMDMs", "test": "LPS induced signaling in BMDMs, immunoblotting", "assay_type": "cell-based, mouse", "conditions": "0.5 μM Ruxolitinib, 100 ng/ml LPS", "outline": "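Wild-type mouse BMDMs were pretreated 1 h with 0.5 µM test compound, then stimulated with 100 ng/ml LPS for varying times. Cells were lysed directly in SDS sample buffer and run on 10% polyacrylamide gels, then transferred to nitrocellulose. Blots were probed for total and phospho STAT3 (Y705, S727), phospho-STAT1 Y701, ERK1/2, p38, phospho-JNK, phospho-p105 and IκBα, with HRP secondaries and ECL detection.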"}, "BMDMs [2]": {"test_system": "BMDMs", "test": "LPS induced IL-10 mRNA", "assay_type": "cell-based, mouse", "conditions": "100 ng/ml LPS", "outline": "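BMDMs came from wild-type or IFNαβR knockout mice, cultured 7 d with mCSF and used 24 h after replating. They were pretreated 1 h with test compound (0.5 µM or 5 µM), then given 100 ng/ml E. coli O26:B6 LPS over a time course. IL-10 mRNA was measured by Q-PCR (18s-normalised) and secreted IL-10 by multiplex assay. SD from independent cultures of four mice.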"}, "BMDMs [3]": {"test_system": "BMDMs", "test": "IFNβ induced IL-10 and IL-6 transcription in BMDMs", "assay_type": "cell-based, mouse", "conditions": "0.5 μM Ruxolitinib, 500 Units/ml IFNβ, wild type BMDMs", "outline": "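Wild-type mouse BMDMs were grown 7 d from bone marrow in DMEM with 10% heat-inactivated FBS and 5 ng/ml mCSF, then replated and used 24 h later. Cells were pretreated 1 h with 0.5 µM test compound, then given 500 U/ml IFN-β for varying times. IL-10 or IL-6 mRNA was measured by SYBR green Q-PCR, normalised to 18s against unstimulated wild-type controls. Four mice, independent cultures.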"}, "BMDMs [4]": {"test_system": "BMDMs", "test": "LPS induced pro-inflammatory cytokine production in BMDMs", "assay_type": "cell-based, mouse", "outline": "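BMDMs came from wild-type, IL-10 knockout or IFNαβR knockout mice and were pretreated 1 h with 0.5 µM test compound. Stimulation was 100 ng/ml LPS over a time course, or LPS ± 100 ng/ml IL-10 for 6 h in IL-10 knockout cells. Secreted TNF-α, IL-6, IL-12p40 and IL-12p70 were measured by Luminex multiplex, and the matching mRNAs (IL-12p35 for p70) by 18s-normalised Q-PCR. Four mice per genotype.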"}, "phospho Tyr705 STAT3": {"test_system": "phospho Tyr705 STAT3", "conditions": "BMDMs, 100 ng/ml IL-10 30 min"}, "phospho-Y701 STAT1": {"test_system": "phospho-Y701 STAT1", "conditions": "BMDMs, 500 Units/ml IFNβ 30 min"}, "DBA/1J mice": {"test_system": "DBA/1J mice", "conditions": "IP LPS, 5mg/kg Tofacitinib, ref [50]; cited from earlier work"}, "[5]": {"conditions": "0.5 μM Ruxolitinib, wild type BMDMs"}, "[6]": {"conditions": "0.5 μM Ruxolitinib, 100 ng/ml LPS"}, "[7]": {"conditions": "0.5 μM Ruxolitinib, 100 ng/ml LPS 6 h"}}}
{"smiles": "N#C/C(=C/c1ccc(O)c(O)c1)C(=O)NCc1ccccc1", "note": "[AG-490]", "values": [{"measurement": "selectivity in kinase panel", "setting": "panel of 121 kinases", "value": "could also block several Ser/Thr kinases"}]}
{"smiles": "N#CC[C@H](C1CCCC1)n1cc(-c2ncnc3[nH]ccc23)cn1", "note": "[Ruxolitinib]", "values": [{"measurement": "inhibition at 0.1 µM", "setting": "TrkA", "value": "> 50", "unit": "%"}, {"measurement": "activity against IRAK1", "setting": "IRAK1", "value": "weak activity"}, {"measurement": "activity against MARK3", "setting": "MARK3", "value": "weak activity"}, {"measurement": "LPS induced STAT1 Y701 phosphorylation", "setting": "BMDMs [1]", "value": "blocked"}, {"measurement": "TLR4 induced activation of the ERK1/2, p38 or JNK MAPK cascades", "setting": "BMDMs [1]", "value": "did not affect"}, {"measurement": "activation of the NFκB pathway (IκBα degradation, p105 and IκBα phosphorylation)", "setting": "BMDMs [1]", "value": "no major affects"}, {"measurement": "phosphorylation of STAT3 on S727", "setting": "BMDMs [1]", "value": "not blocked"}, {"measurement": "phosphorylation of STAT3 on Y705 in response to LPS", "setting": "BMDMs [1]", "value": "completely blocked"}, {"measurement": "IL-10 levels secreted from IFNαβR knockout macrophages", "setting": "BMDMs [2]; 0.5 μM Ruxolitinib", "value": "did not affect"}, {"measurement": "IL-10 secreted into the media at later time points (8 to 24 h)", "setting": "BMDMs [2]; [5]", "value": "decrease"}, {"measurement": "IL-10 secretion at 4 h", "setting": "BMDMs [2]; [5]", "value": "unaffected"}, {"measurement": "initial transcription of IL-10", "setting": "BMDMs [2]; [5]", "value": "did not affect"}, {"measurement": "transcription of IL-10 at later time points", "setting": "BMDMs [2]; [5]", "value": "reduce"}, {"measurement": "IFNβ induced IL-10 transcription", "setting": "BMDMs [3]", "value": "greatly reduced"}, {"measurement": "IFNβ stimulated IL-6 transcription", "setting": "BMDMs [3]", "value": "inhibited"}, {"measurement": "IL-6 production from IFNαβR knockout macrophages", "setting": "BMDMs [4]; [6]", "value": "increased"}, {"measurement": "IL-6 production from wild type cells", "setting": "BMDMs [4]; [6]", "value": "increased"}, {"measurement": "TNFα production in IL-10 knockout cells", "setting": "BMDMs [4]; [6]", "value": "little effect"}, {"measurement": "peak amount of LPS-induced IL-12 mRNA in IL-10 knockout cells", "setting": "BMDMs [4]; [6]", "value": "decreased"}, {"measurement": "secreted levels of IL-6 in wild type and IL-10 knockout cells", "setting": "BMDMs [4]; [6]", "value": "intermediate between the wild type and IL-10 knockout cells"}, {"measurement": "production of IL-6 by LPS in IL-10 knockout BMDMs", "setting": "BMDMs [4]; [7]", "value": "moderately decreased"}, {"measurement": "production of TNFα by LPS in IL-10 knockout BMDMs (decrease)", "setting": "BMDMs [4]; [7]", "value": "to a lesser extent"}, {"measurement": "TNFα mRNA and secreted protein levels in wild type cells", "setting": "BMDMs [4]; 0.5 μM Ruxolitinib, 100 ng/ml LPS, to similar values as IL-10 knockout BMDMs", "value": "increased"}, {"measurement": "inhibitory effects of IL-10 on TNFα and IL-6 production", "setting": "BMDMs [4]; IL-10 knockout BMDMs, 0.5 μM Ruxolitinib, LPS and 100 ng/ml IL-10 6 h", "value": "blocked"}]}
{"smiles": "C[C@@H]1CCN(C(=O)CC#N)C[C@@H]1N(C)c1ncnc2[nH]ccc12", "note": "[Tofacitinib]", "values": [{"measurement": "IL-10 mRNA at later time points", "setting": "BMDMs [2]; 5 μM Tofacitinib", "value": "inhibited"}, {"measurement": "IL-10 secretion at 8 and 16h after LPS stimulation", "setting": "BMDMs [2]; 5 μM Tofacitinib", "value": "decreased"}, {"measurement": "initial phase of IL-10 transcription", "setting": "BMDMs [2]; 5 μM Tofacitinib", "value": "did not affect"}, {"measurement": "IL-6 secretion following 24h of LPS stimulation", "setting": "BMDMs [4]; Tofacitinib", "value": "increased"}, {"measurement": "TNF and IL-12 production in response to a prolonged stimulation with LPS", "setting": "BMDMs [4]; Tofacitinib at a concentration able to inhibit STAT3 phosphorylation", "value": "increased"}, {"measurement": "IL-10 stimulated STAT3 phosphorylation", "setting": "phospho Tyr705 STAT3", "value": "able to block"}, {"measurement": "IFNβ stimulated STAT1 phosphorylation", "setting": "phospho-Y701 STAT1", "value": "able to block"}, {"measurement": "plasma IL-10 levels", "setting": "DBA/1J mice", "value": "increased"}, {"measurement": "plasma levels of TNF, IL-6 and IL-12", "setting": "DBA/1J mice", "value": "reduced"}]}
